Bioassay records (PubChem BioAssay)
In the library only some 3% were active in any assay of this set; here they are far more common.
Cl transport mod: KCC2 (human) Cl- transport modulation. KCC2 cells, thallium flux FluoZin-2 fluorescence. B-score of Tl+ flux slope (higher = more flux/activation; lower = inhibition) at 10 µM. hit rate 2.2% among 190,000;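 active = thallium flux slope and its plate-corrected score both differing from the plate sample mean at a set confidence after two filtering rounds, in either direction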;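 note: slope of fluorescence scaled to starting intensity during 10 to 20 s after thallium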
ROMK primary: human ROMK K+ channel modulation, primary screen; AID 1918; B-score at 10 µM; hit rate 2% among 130,000; Tet-inducible ROMK, thallium flux fluorescence; actives lie on both sides;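 active = signal ratio slope over the read window, or its plate-corrected B-score, at least 3 SD from the plate mean, either direction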;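 note: B-score of the F/F0 ratio slope over 7 to 12 s after thallium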
PKD1 kinase inh: blocks activity of human protein kinase D1; PKD1 kinase fluorescence polarization assay; inhibition, % (concentration not given with the values); hit rate 0.056% among 200,000; AID 797; in the data active = inhibition above about 50%
Rad51 HR inh: blocks human Rad51 in homologous recombination; Q06609; hRad51 DNA strand exchange, fluorescence dequenching; inhibition, % at 10 µM; hit rate 0.085% among 200,000; AID 1385;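 active = inhibition above 40% at the single screening dose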;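 note: 0% = DMSO control wells and 100% = blanks with heterologous ssDNA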
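Test system – preformed human Rad51 ssDNA filaments · Reagent – Donor/quencher-labelled 47-bp dsDNA substrate · Incubation – 37 °C 15-min filament assembly, 30-min compound preincubation, 15-min exchange · Signal – FRET fluorescence dequenching, excitation 485 nm, emission 520 nm · Read-out – percent inhibition from fluorescence, normalised to plate control and blank means · Benchmarks – plate control and blank wells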
FP interf 140K: FP interference, PKD inhibitor counter-screen. inhibition, % at 10 µM. AID 1315. 85 tested, under 10 active. shares compounds with PKD1 kinase inh. PKD1 FP assay interference counter-screen, fluorescence polarization; call rule not given here
Active calls of the source: *; nt = no result shown.

SMILES	Cl transport mod	ROMK primary	PKD1 kinase inh	Rad51 HR inh	others
CN1CCC(Oc2ccccc2Sc2ccccc2)CC1	-0.62	0.63	-18	9
Nc1nc2ccccc2n1/N=C/c1cccnc1	-0.0023	2.2*	69*	-2	FP interf 140K=-15
CCCCOC(=O)c1ccc(NC(=O)C(=O)NCc2ccco2)cc1	-0.68	-0.36	-3	2
Cc1ccc(-c2csc(=S)[nH]2)cc1	100*	10*	-1	-16
CCOC(=O)C1=C(CN2CCOCC2)NC(=O)NC1c1cc(C)ccc1C (stereo not drawn)	0.61	0.81	2	-2
O=C(COC(=O)c1ccc(Br)o1)NCC1CCCO1 (stereo not drawn)	0.043	2.3	-6	1
c1ccc(OCc2noc(CN3CCC(C4CCCCC4)C3)n2)cc1 (stereo not drawn)	0.78	-0.68	-8	10
Fc1ccc2nc(Nc3ccccc3)sc2c1	0.69	0.69	-1	-4
CCOc1ccc(Nc2cc(C)nc(-n3nc(C)cc3C)n2)cc1	nt	2.7*	-3	13
O=C(NC(=S)Nc1cccnc1)c1cc2ccccc2o1	88*	3.5*	-2	nt
O=C1c2ccccc2NC(c2ccc(-c3ccc(Br)cc3)o2)N1O (stereo not drawn)	8.6*	nt	2	-1
O=c1c(-c2ccc(Cl)cc2)[n+]([O-])c2ccccc2n1O	9.6*	-1	-5	1
Cc1cc(-c2csc3nc[nH]c(=S)c23)cc(C)c1C	85*	5.2*	-5	nt
Fc1cccc(/C=N/NC(=S)Nc2ccccc2Cl)c1	41*	0.062	-1	3
Oc1oc(-c2cccc3ccccc23)nc1C=NCc1ccccc1	0.023	0.15	-12	nt
CN(C)CCOc1ccc2c(c1)Sc1ccccc1CC2=O	0.38	-1.7	59*	nt	FP interf 140K=-17
CS(=O)(=O)N1CCN(c2ccccc2NC(=O)c2ccc(Br)o2)CC1	-1.1	nt	96*	4	FP interf 140K=-9
CCc1nnc(NS(=O)(=O)c2ccc(N=Cc3c(C)[nH]n(-c4ccc(Cl)cc4)c3=O)cc2)s1	-0.65	nt	-2	nt
O=C(NCc1cccnc1)NC1CC(=O)N(c2ccc3c(c2)OCCO3)C1 (stereo not drawn)	-0.063	0.22	-5	3
O=C(CSc1nc2ccccc2n1CCc1ccccc1)c1ccc(O)c(O)c1	7.8*	1.4	-5	nt
COc1cc(C2=NOC(C(=O)NCc3ccco3)C2)cc(OC)c1OC (stereo not drawn)	nt	-0.044	112*	-4	FP interf 140K=-11
CC(=O)c1cccc(NC(=S)NC(=O)c2cccc(Cl)c2)c1	16*	0.45	-13	nt
COc1ccc(C(=O)/C(C#N)=N/Nc2cccc([N+](=O)[O-])c2)cc1	-5*	7.6*	-5	-24
O=C(NC(=S)Nc1ccc(N2CCOCC2)cc1)c1ccco1	11*	0.21	-2	-2
Nc1nc2ccccc2n1/N=C/c1ccc([N+](=O)[O-])s1	-0.19	0.63	52*	-2	FP interf 140K=-12
SMILES	Cl transport mod	ROMK primary	PKD1 kinase inh	Rad51 HR inh	others
Cc1c(NC(=O)C(C)N(c2ccccc2)S(C)(=O)=O)c(=O)n(-c2ccccc2)n1C (stereo not drawn)	0.29	0.25	-2	-18
CCC(=O)N1CCc2cc(S(=O)(=O)N3CCc4ccccc4C3)ccc21	nt	1	-4	1
O=C(O)C(Cc1c[nH]c2ccccc12)N1CCS(=O)(=O)CC1 (stereo not drawn)	0.54	-0.092	0	8
Brc1csc(/C=N/Nc2nc3ccccc3s2)c1	0.34	nt	-3	-6
CC1CCCC(C)N1S(=O)(=O)c1ccc(NC(=O)CCn2cnc3ccccc3c2=O)cc1 (stereo not drawn)	0.83	0.87	-2	126*
CCOc1ccc(NC(=O)Nc2cccn(Cc3ccccc3)c2=O)cc1	-0.63	0.63	9	41*
Cc1cccc2cc(C#N)c(SCCN3CCCCC3)nc12	3.6*	-1.1	-5	1
COc1ccc(C(=O)Nc2cccc(-c3cc4ccccc4oc3=O)c2)cc1[N+](=O)[O-]	1.4	nt	1	-8
O=C(NC(=S)Nc1ccc(N2CCOCC2)cc1)c1cccc(Cl)c1	6.9*	-0.44	7	nt
CC(=O)c1sc(-c2ccccc2)cc1NS(=O)(=O)c1ccc(C)cc1	30*	2.7*	nt	4
CCC(=O)N1CCN(c2ccc(NC(=O)COc3ccccc3Cl)cc2)CC1	nt	-0.47	-9	6
c1ccc(CN(CC2=NCCN2)c2ccccc2)cc1	0.42	nt	-1	6
Cc1ccc(NC(=O)COC(=O)CNC(=O)c2ccc(Br)cc2)c(C)c1	-0.78	1.2	-8	-4
CCOC(=O)c1ccc2ncc(C(=O)OCC)c(NCc3ccco3)c2c1	-0.022	3.3*	16	-9
Cc1ccccc1CNC(=O)c1cc(COc2ccc(F)cc2F)on1	-2.2	0.22	-1	-39
